Laboratory results as given in the RNAGym collection of RNA variant scans (doi:10.1126/science.aae0568).
This sample holds only a part of the variants without activity.

B1: tRNA (parent)
chain: GUUCCGUUGGCGUAAUGGUAACGCGUCUCCCUCCUAAGGAGAAGACUGCGGGUUCGAGUCCCGUACGGAACG

Variants of: B1
Assay: yeast fitness relative to wild type (ratio to wild type); higher = fitter; tRNA-Arg(CCU), competitive growth, 37 C, YPD
Method in brief: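 A pool of Saccharomyces cerevisiae strains, each with a tRNA-Arg(CCU) gene variant at the native genomic locus, was competed in YPD at 37°C for 24 hours across six parallel replicates. The variants had been chemically synthesised at a 3% per-site mutation rate over 69 sites, and gene amplicons before and after competition were read by 100-nucleotide paired-end sequencing. Darwinian fitness relative to wild type rested on changes in genotype frequencies. Genotypes required ≥ 100 starting reads, and estimates < 0.5 were set to 0.5.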

| Variant | yeast fitness |
| --- | --- |
| GUUCAGUUGGCGUAAUGGUAACGCGUCUCCUUCCUAAGGAGAAGACUGCGGGUUCGAGUCCCGUACGGAGCG [C5A C31U A70G] | 0.614 |
| GUUCAGUUGGCGUAAUGGUAACGCGUCUCACUCCUAAGGAGAAGACUGCGAGUUCGAGUCCCGUACGGAACG [C5A C30A G51A] | ≤ 0.5 |
| GUUCAGUUGGCGUAAUGGUAACGCGUCUCACUCCUAAGGAGAAGACUGCGGGUUCGAGUCCCGCACGGAACG [C5A C30A U64C] | 0.547 |
| GUUCAGUUGGCGUAAUGGUAACGCGUCUCCCUGCUAAGGAGAAGACUGUGGGUUCGAGUCGCGUACGGCACG [C5A C33G C49U C61G A69C] | ≤ 0.5 |
| GUUCAGUUGGCGUAAUGGUAACGCGUCUGCCUCCUAAGGAGAAGACUGCGGGUUCGAGUCCCGUACCGAACG [C5A C29G G67C] | 0.588 |
| GUUCAGUUGGCGUAAUGGUAACGCGUGUCCCUCCUAAGGAGAAGACUGCGGGUUCGAGUCCCGUACGGAACG [C5A C27G] | 0.709 |
| GUUCAGUUGGCGUAAUGGUAACGGGUCUCCCUCCUAAGGAGAAGACUGUGGGUUCGAGUCCCGUACGGAACG [C5A C24G C49U] | ≤ 0.5 |
| GUUCAGUUGGCGUAAUGGUAACGCGUCUUCCUCCUAAGGAGAAGACUGCGGGUUCGAGUCCCGUACGGUACG [C5A C29U A69U] | 0.632 |
| GUUCAGUUGGCGUAAUGGUAACGCGUCUCCCUUCUAAGGAGAAGAGUGCGGGUUCGAGUCCCGUAGAGCACG [C5A C33U C46G C66G G67A A69C] | ≤ 0.5 |
| GUUCAGUUGGCGUAAUGGUAACGCGUCUGCCUCCUAAGGAGAAGACUGCGGGUUCCAGACCCGUACGGAACG [C5A C29G G56C U59A] | 0.717 |
| GUUCAGUUGGCGUAAUGGUAACGCGUUUCCCUCCUAAGCAGAAGACUGUGGGUUCGACUCCUGUACGGAACG [C5A C27U G39C C49U G58C C62U] | ≤ 0.5 |
| GUUCAGUUGGCGUAAUGGUAACGCGUCUCCCUGAUAAGGCGAAGACUGCGGGUUCGAGUCCCGUACAGAACG [C5A C33G C34A A40C G67A] | ≤ 0.5 |
| GUUCAGUUGGCGUAAUGGUAACGCGUAGCCCUCCUAAGGAGAAGACUGCGGGUUUGAGUCCCGUACGGAACG [C5A C27A U28G C55U] | ≤ 0.5 |
| GUUCAGUUGGCGUAAUGGUAACGCGUCUCCUUCCUAAGGAGAAGACUGCGGGUUCGAGUCCCGUACGGUACG [C5A C31U A69U] | 0.786 |
| GUUCAGUUGGCGUAAUGGUAACGCGUCUCCAUCCUAAGGAGAAGACUGCGGGUUAGAGUCACAUACUGAACG [C5A C31A C55A C61A G63A G67U] | ≤ 0.5 |
| GUUCAGUUGGCGUAAUGGUAACGCGUCUCCCUACUAAGGCAAAGACUGCGGGUUCGAGACCCGAAGGGAACG [C5A C33A A40C G41A U59A U64A C66G] | 0.584 |
| GUUCAGUUGGCGUAAUGGUAACGCGUCUCCAUCCUAAGGAGAAGACUGUGGGUUCGAGUCCCGUACGGAACG [C5A C31A C49U] | ≤ 0.5 |
| GUUCAGUUGGCGUAAUGGUAACGCGUCUAGCUCCUAAGGAGAAGACUGCGGGUUUGAGUCGCGUCCGGAACG [C5A C29A C30G C55U C61G A65C] | 0.554 |
| GUUCAGUUGGCGUAAUGGUAACGCGUCUUCCUCCUAAGGAGAAGACUGCGGGUUCGAGUCCCGUAUGGAACG [C5A C29U C66U] | 0.581 |

| Variant | yeast fitness |
| --- | --- |
| GUUCAGUUGGCGUAAUGGUAACGCGUCUCGCUCCUGAGGAGAAGACUGCGGGUUCGUGUCCCGUUCGGAACG [C5A C30G A36G A57U A65U] | ≤ 0.5 |
| GUUCAGUUGGCGUAAUGGUAACGCGUCUCCCUCGUAAGGAGAAGAUUGCGGGUUCGAGUCCCGUACGGAUCG [C5A C34G C46U A70U] | ≤ 0.5 |
| GUUCAGUUGGCGUAAUGGUAACGCGUCUUCCUCCUAAGGAGAAGACUGCGGGUUCGAGUCCCGUACGGAACG [C5A C29U] | 0.731 |
| GUUCAGUUGGCGUAAUGGUAACGGGACUGCCACCUAAGGAGAAGACUGCGGGUUCGAGUCCCGUACGGAACG [C5A C24G U26A C29G U32A] | 0.531 |
| GUUCAGUUGGCGUAAUGGUAACGCGUCUCCCUACUAAAGAGAAGCCUGCGGAUGCGAGUCCCGUACAGAACG [C5A C33A G38A A45C G52A U54G G67A] | ≤ 0.5 |
| GUUCAGUUGGCGUAAUGGUAACGCGUCUCCAUCCUAAGGCGAUGACUGCGGGUUCGAGUCCCGUGGGGAACG [C5A C31A A40C A43U A65G C66G] | ≤ 0.5 |
| GUUCAGUUGGCGUAAUGGUAACGCGUCUCCGUCCUAGGGAGAAGACUGCGGGUUCGAGUCCCGUACGGAUCG [C5A C31G A37G A70U] | 0.532 |
| GUUCAGUUGGCGUAAUGGUAACGCGUCUCCCUCGUAAGGAGAAGACUGCGGGUUCGAGUCCCGUCCGGAACG [C5A C34G A65C] | ≤ 0.5 |
| GUUCAGUUGGCGUAAUGGUAACGCGUCUCCCUUCUAAGGAGAAGAGUGCGGGUUCGAGUCCCGUACGGAACG [C5A C33U C46G] | ≤ 0.5 |
| GUUCAGUUGGCGUAAUGGUAACGCGUCUCCCUUCUAAGGAGAAGAAUGCGGGUUCGAGUCCCGUACGGAACG [C5A C33U C46A] | ≤ 0.5 |
| GUUCAGUUGGCGUAAUGGUAACGCGUCUCCUUUCUAAGGAGCAGACUGUGGGUUCGAGUCCCGUCCGGAACG [C5A C31U C33U A42C C49U A65C] | ≤ 0.5 |
| GUUCAGUUGGCGUAAUGGUAACGCGUCUCCAUCCUAAGGAGAAGACUGCGGGUUAGAGUCACAUACGGAACG [C5A C31A C55A C61A G63A] | 0.671 |
| GUUCAGUUGGCGUAAUGGUAAUGCGUCUCCCUCCUAAGAAGAAGACCGCGGGUUCGAGUCUCGUACGGAACG [C5A C22U G39A U47C C61U] | ≤ 0.5 |
| GUUCAGUUGGCGUAAUGGUAACGCGUCUCACUCCUAAGGAGAAGACUGCGGGUUCGAGUCCCGUACGGAUCG [C5A C30A A70U] | 0.742 |
| GUUCAGUUGGCGUAAUGGUAAUGCGUCUCCCUCCUAAGGAGAAGACUGUCGGUUCGAGUCCCGUACGGAACG [C5A C22U C49U G50C] | ≤ 0.5 |
| GUUCAGUUGGCGUAAUGGUAACGAGUCUCCCUCCUAAGGAGAAGACUGCGGGUUCGAGUCCCGUACGGAACG [C5A C24A] | 0.727 |
| GUUCAGUUGGCGUAAUGGUAACGUGUCUCCCUCCUAAGGAGAAGACUGCGGGUUCGAGUCCCGCACGGAACG [C5A C24U U64C] | 0.639 |
| GUUCAGUUGGCGUAAUGGUAACGUGUCUCCCUCCCAAGGAGAAGACUGCGGGUUCGAGUCCCGUAUGGAACG [C5A C24U U35C C66U] | 0.549 |
